Measurements published in ChEMBL document CHEMBL5647682, “A selective PIKfyve inhibitor blocks PtdIns(3,5)P(2) production and disrupts endomembrane transport and retroviral budding” (EMBO Rep, 2008).
Blank lines part the entries; values can stand above or below the compound they belong to. The source made the active and inactive calls. No cut-off for these calls is given here.

What was measured:
[1] = molecular target: 1-phosphatidylinositol 3-phosphate 5-kinase FAB1 (Saccharomyces cerevisiae (strain ATCC 204508 / S288c) (Baker's yeast), UniProt P34756); assay: Inhibition of Saccharomyces cerevisiae GST-tagged Fab1 incubated for 15 mins in presence of ATP
Chain of 1-phosphatidylinositol 3-phosphate 5-kinase FAB1 (P34756 whole entry): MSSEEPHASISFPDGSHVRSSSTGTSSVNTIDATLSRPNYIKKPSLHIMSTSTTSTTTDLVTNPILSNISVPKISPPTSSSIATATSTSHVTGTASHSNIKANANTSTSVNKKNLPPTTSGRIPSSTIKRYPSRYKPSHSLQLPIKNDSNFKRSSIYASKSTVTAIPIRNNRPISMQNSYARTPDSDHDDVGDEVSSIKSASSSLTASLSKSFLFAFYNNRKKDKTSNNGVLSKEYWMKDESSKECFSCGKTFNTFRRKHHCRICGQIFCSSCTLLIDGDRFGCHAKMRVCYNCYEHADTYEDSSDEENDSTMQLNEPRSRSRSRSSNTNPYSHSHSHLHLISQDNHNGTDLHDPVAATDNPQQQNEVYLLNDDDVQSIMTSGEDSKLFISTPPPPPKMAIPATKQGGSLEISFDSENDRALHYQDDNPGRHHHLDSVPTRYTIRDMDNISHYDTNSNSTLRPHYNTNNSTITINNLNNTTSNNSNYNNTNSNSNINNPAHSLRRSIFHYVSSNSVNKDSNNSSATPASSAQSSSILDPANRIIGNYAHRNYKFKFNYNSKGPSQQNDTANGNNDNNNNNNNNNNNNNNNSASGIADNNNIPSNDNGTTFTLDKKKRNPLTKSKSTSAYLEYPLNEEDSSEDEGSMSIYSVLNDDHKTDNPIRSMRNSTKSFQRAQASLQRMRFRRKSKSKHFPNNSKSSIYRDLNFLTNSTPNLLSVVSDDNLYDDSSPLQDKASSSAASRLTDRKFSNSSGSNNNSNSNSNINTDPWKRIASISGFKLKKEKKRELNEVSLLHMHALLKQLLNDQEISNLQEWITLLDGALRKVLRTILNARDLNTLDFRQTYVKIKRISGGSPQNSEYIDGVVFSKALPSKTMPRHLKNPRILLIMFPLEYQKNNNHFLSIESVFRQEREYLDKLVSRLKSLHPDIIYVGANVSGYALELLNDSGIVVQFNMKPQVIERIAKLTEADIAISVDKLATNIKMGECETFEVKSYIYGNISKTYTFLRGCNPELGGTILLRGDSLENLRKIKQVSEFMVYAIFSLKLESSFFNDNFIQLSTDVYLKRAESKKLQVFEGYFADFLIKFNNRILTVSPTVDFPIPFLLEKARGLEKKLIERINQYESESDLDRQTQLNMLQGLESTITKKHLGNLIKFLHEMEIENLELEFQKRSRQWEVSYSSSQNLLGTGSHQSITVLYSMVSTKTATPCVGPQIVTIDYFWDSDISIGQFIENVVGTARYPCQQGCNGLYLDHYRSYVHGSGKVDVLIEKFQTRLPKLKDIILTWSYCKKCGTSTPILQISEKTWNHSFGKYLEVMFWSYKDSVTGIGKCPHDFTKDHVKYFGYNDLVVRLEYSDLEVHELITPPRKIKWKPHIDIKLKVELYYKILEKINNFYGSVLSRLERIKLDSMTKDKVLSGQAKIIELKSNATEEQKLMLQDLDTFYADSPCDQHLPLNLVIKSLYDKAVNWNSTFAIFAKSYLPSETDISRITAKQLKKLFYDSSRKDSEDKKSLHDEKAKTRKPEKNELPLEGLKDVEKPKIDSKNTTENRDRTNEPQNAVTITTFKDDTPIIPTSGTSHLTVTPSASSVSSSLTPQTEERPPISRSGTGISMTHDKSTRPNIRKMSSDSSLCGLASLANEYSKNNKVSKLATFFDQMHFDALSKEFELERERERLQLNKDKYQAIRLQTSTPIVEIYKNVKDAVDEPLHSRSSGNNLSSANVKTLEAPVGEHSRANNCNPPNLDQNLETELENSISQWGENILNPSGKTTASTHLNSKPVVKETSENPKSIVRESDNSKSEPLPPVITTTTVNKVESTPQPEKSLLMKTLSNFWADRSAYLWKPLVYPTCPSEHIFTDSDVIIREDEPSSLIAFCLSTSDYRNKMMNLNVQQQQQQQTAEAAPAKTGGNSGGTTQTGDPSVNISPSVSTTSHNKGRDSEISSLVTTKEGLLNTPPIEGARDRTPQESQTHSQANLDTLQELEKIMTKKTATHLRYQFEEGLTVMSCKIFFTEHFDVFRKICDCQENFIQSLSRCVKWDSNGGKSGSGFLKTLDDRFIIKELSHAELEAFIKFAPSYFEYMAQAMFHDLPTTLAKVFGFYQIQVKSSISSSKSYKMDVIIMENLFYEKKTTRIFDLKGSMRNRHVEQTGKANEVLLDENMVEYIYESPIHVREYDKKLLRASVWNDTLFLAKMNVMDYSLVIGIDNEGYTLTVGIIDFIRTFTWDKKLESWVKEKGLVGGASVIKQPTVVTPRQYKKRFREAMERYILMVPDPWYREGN

NIH3T3 [2] = settings: Mus musculus, dose 800.0 nM
[3] = Inhibition of Saccharomyces cerevisiae GST-tagged PIKfyve
[4] = molecular target: Phosphatidylinositol 4,5-bisphosphate 3-kinase catalytic subunit alpha isoform (Homo sapiens, UniProt P42336); assay: Inhibition of GST-tagged Ptdlns3p P110alpha (unknown origin) expressed in baculovirus infected insect cells incubated for 15 mins in presence of ATP
Chain of Phosphatidylinositol 4,5-bisphosphate 3-kinase catalytic subunit alpha isoform (P42336 whole entry, canonical isoform): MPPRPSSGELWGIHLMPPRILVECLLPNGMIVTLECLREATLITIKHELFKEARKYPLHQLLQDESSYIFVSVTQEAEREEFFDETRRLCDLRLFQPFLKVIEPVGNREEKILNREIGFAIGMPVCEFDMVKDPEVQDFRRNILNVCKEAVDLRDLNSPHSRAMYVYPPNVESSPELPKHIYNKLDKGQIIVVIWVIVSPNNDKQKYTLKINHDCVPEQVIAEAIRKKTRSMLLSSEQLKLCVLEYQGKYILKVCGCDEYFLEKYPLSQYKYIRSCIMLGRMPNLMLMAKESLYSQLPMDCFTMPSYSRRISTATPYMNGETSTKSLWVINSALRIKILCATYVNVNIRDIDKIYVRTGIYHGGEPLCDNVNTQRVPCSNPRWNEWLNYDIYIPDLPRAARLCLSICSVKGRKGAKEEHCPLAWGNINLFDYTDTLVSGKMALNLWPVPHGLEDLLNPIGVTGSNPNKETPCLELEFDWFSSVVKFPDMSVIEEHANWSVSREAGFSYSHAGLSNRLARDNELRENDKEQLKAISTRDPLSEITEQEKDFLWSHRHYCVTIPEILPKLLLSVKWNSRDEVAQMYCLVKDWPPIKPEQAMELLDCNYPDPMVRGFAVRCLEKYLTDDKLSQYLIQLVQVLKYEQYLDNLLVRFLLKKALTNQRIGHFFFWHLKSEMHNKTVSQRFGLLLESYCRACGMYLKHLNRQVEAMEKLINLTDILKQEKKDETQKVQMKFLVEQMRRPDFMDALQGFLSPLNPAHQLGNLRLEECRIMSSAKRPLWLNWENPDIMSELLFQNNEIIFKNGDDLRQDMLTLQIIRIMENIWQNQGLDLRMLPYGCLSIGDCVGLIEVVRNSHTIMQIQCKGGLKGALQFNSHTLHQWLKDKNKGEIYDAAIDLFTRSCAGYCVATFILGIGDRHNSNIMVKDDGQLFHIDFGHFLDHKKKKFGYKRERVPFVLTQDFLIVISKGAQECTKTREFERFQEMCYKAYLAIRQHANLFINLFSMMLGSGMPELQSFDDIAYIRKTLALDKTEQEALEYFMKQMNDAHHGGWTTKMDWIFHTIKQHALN

[5] = Selectivity ratio of IC50 for GST-tagged Ptdlns3p P110alpha (unknown origin) to IC50 for Saccharomyces cerevisiae GST-tagged PIKfyve
Homo sapiens = species on record: Homo sapiens; assay: Inhibition of type 2 gamma PtdInsP (unknown origin) at 10 uM relative to control
[6] = Inhibition of mouse type 1 alpha PtdInsP
[7] = Effect on PtdIns3P production in [32p]pi labelled serum stimulated mouse NIH3T3 cells at 800 nM (reference value: 7685 +/- 307); format: functional
How it was run: (§1)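 Sub-confluent NIH3T3 cells in 6 cm dishes, moved to phosphate-free medium and labelled with 0.3 mCi/ml 32Pi for 1 h, then treated with or without inhibitor for 20 min. Lysis in ice-cold 1 M HCl, scraping, lipid extraction and HPLC analysis of labelled phosphoinositides.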

[8] = Effect on PtdIns4P production in [32p]pi labelled serum stimulated mouse NIH3T3 cells at 800 nM (reference value: 212147 +/- 5485); format: functional; how it was run: as §1
[9] = Effect on PtdIns(3,5)P2 production in [32p]pi labelled serum stimulated mouse NIH3T3 cells at 800 nM (reference value: 2219 +/- 71); format: functional; how it was run: as §1
[10] = Effect on PtdIns(3,4)P2 production in [32p]pi labelled serum stimulated mouse NIH3T3 cells at 800 nM (reference value: 1366 +/- 44); format: functional; how it was run: as §1
[11] = Effect on PtdIns(4,5)P2 production in [32p]pi labelled serum stimulated mouse NIH3T3 cells at 800 nM (reference value: 487335 +/- 641); format: functional; how it was run: as §1
NIH3T3 [12] = assay: Inhibition of PKB phosphorylation at Ser473 residue in mouse NIH3T3 cells at 800 nM under serum starved condition; format: cell-based
How it was run: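 NIH3T3 cells, 200,000 per well, grown in DMEM/10% donor calf serum, then held 18 h in 0.1% DCS. Pretreated 15 min with vehicle (DMSO), 800 nM inhibitor, 20 nM rapamycin or 10 μM LY294002, then left unstimulated or stimulated 15 min with 10% DCS. Lysates run on 10% SDS-PAGE, PVDF immunoblot with specific antibodies.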

NIH3T3 [13] = assay: Induction of swollen vesicle phenotype in mouse NIH3T3 cells at 800 nM incubated for 120 mins by time-lapse analysis; format: functional, cell-based
How it was run: (§2)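 Live imaging of NIH3T3 cells on glass-bottom dishes in phenol red-free DMEM/10% DCS at 37°C, 10% CO2. Cells given 800 nM compound and phase imaged for 120 min, frames every 10 s. Then washed, placed in drug-free medium and filmed a further 130 min.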

MEF = assay: Induction of swollen vesicle phenotype in MEF cells at 800 nM incubated for 120 mins by time-lapse analysis; format: functional, cell-based; settings: Mus musculus
MDCK = assay: Induction of swollen vesicle phenotype in MDCK cells at 800 nM incubated for 120 mins by time-lapse analysis; format: functional, cell-based; settings: Canis lupus familiaris
MCF-10A = assay: Induction of swollen vesicle phenotype in human MCF-10A cells at 800 nM incubated for 120 mins by time-lapse analysis; format: functional, cell-based
COS-7 [14] = assay: Induction of swollen vesicle phenotype in african green monkey COS-7 cells at 800 nM incubated for 120 mins by time-lapse analysis; format: functional, cell-based; settings: Chlorocebus aethiops
NIH3T3 [15] = assay: Induction of swollen vesicle phenotype in mouse NIH3T3 cells incubated for 120 mins by time-lapse analysis; format: functional, cell-based; settings: NIH3T3, 2 h; how it was run: as §2
NIH3T3 [16] = assay: Induction of cell division in mouse NIH3T3 cells at 800 nM; format: functional, cell-based
NIH3T3 [17] = assay: Inhibition of cell growth in mouse NIH3T3 cells after 7 days; format: functional; settings: time 7 day
NIH3T3 [18] = assay: Reversal of swollen vesicle phenotype in mouse NIH3T3 cells expressing Fab1 assessed as reduction in number of swollen vesicles at 800 nM incubated for 2 hrs by phase contrast microscopic analysis; format: functional; set-up: scale not given: the % may be the effect or the level left
NIH3T3 [19] = assay: Reversal of swollen vesicle phenotype in mouse NIH3T3 cells expressing Fab1 assessed as reduction in size of swollen vesicles at 800 nM incubated for 2 hrs by phase contrast microscopic analysis; format: functional, cell-based
NIH3T3 [20] = assay: Induction of EEA1 localization in vesicular structures of mouse NIH3T3 cells at 800 nM incubated for 2 hrs; format: functional, cell-based
How it was run: (§3)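 NIH3T3 cells on coverslips, untreated or given 800 nM compound for 2 h. Fixed in 4% paraformaldehyde, permeabilized in 0.2% Triton X-100, blocked in 2% BSA, then anti-EEA1 staining. Confocal single 0.4 μm optical sections, with phase image merged onto the fluorescence image.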

NIH3T3 [21] = assay: Induction of EEA1 localization in lumenal vesicles of mouse NIH3T3 cells at 800 nM incubated for 2 hrs; format: functional, cell-based; how it was run: as §3
NIH3T3 [22] = assay: Induction of CI-MPR localization in perinuclear vesicle of mouse NIH-3T3 at 800 nM incubated for 2 hrs; format: functional, cell-based
COS-7 [23] = assay: Induction of EGF localization in african green monkey COS7 cells at 800 nM preincubated for 2 hrs followed by EGF stimulation and measured after 60 mins; format: functional, cell-based; settings: Chlorocebus aethiops, time 3.0 hrs
NIH3T3 [24] = assay: Induction of EGF localization in mouse NIH3T3 cells at 800 nM preincubated for 2 hrs followed by EGF stimulation and measured after 60 mins; format: functional, cell-based; settings: time 3.0 hrs
NIH3T3 [25] = assay: Inhibition of autophagy in mouse NIH3T3 cells transfected with GFP-tagged LC3 assessed as accumulation of LC3 in enlarged vesicles at 800 nM after 2 hrs; format: functional, cell-based
How it was run: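 NIH3T3 cells transfected with GFP-LC3 (Lipofectamine 2000), examined 48 h post-transfection. Left untreated or treated 2 h with 800 nM compound, fixed in 4% paraformaldehyde, and GFP, phase and overlay images taken by confocal microscopy as 0.4 μm optical sections.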

IC50 [1]: > 10000 nM
SMILES: Oc1cccc(-c2nc(N3CCOCC3)c3oc4ncccc4c3n2)c1 [PI-103]
inhibition (NIH3T3 [2]): Active

IC50 [3]: 33 nM | IC50 [1]: > 5000 nM | IC50 [4]: 3300 nM | Ratio IC50 [5]: 100 | inhibition (Homo sapiens): inactive | IC50 [6]: > 2000 nM
SMILES: Nc1ccc(C(=O)Nc2cccc(-c3nc(N4CCOCC4)c4oc5ncccc5c4n3)c2)cn1
Activity [7]: 7476 | Activity [8]: 194539 | Activity [9]: 465 | Activity [10]: 1319 | Activity [11]: 393289 | inhibition (NIH3T3 [12]): inactive | Activity (NIH3T3 [13]): Active | Activity (MEF): Active | Activity (MDCK): Active | Activity (MCF-10A): Active | Activity (COS-7 [14]): Active | EC50 (NIH3T3 [15]): 400 nM | Activity (NIH3T3 [16]): inactive | inhibition (INH) (NIH3T3 [17]): 25% | Activity (NIH3T3 [18]): 50% | Activity (NIH3T3 [19]): Active | Activity (NIH3T3 [20]): Active | Activity (NIH3T3 [21]): Active | Activity (NIH3T3 [22]): Active | Activity (COS-7 [23]): Active | Activity (NIH3T3 [24]): Active | Activity (NIH3T3 [25]): Active
